Laboratory results taken from ChEMBL document CHEMBL4190190, “Furan and Lactam Jadomycin Biosynthetic Congeners Isolated from Streptomyces venezuelae ISP5230 Cultured with Nε-Trifluoroacetyl-l-lysine” (J Nat Prod, 2017).
Converted amounts (≈) assume the structure as drawn. The source made the active and inactive calls. The rule behind the calls is not given here.

Columns and labels:
Proteus vulgaris = assay: Antibacterial activity against Proteus vulgaris ATCC 12454 after 22 hrs by CLSI microbroth assay; type: functional, organism-based
BJ = assay: Cytotoxicity against human BJ cells after 24 hrs by alamar blue assay; type: cell-based
Staphylococcus warneri = assay: Antibacterial activity against Staphylococcus warneri ATCC 17917 after 22 hrs by CLSI microbroth assay; type: functional; details: ATCC 17917, 22 h
Staphylococcus aureus = assay: Antibacterial activity against methicillin-resistant Staphylococcus aureus ATCC 33591 after 22 hrs by CLSI microbroth assay; type: functional; details: ATCC 33591, 22 h
In short: (§1)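 Run within a six-organism panel: MRSA, Staphylococcus warneri and vancomycin-resistant E. faecium (Gram-positive), Proteus vulgaris and Pseudomonas aeruginosa (Gram-negative), and the yeast Candida albicans. Read-out was the minimum inhibitory concentration, reported in μg mL−1.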

Enterococcus faecium = assay: Antibacterial activity against vancomycin-resistant Enterococcus faecium EF379 after 22 hrs by CLSI microbroth assay; type: functional; details: EF379, 22 h; in short: as §1
Vero = assay: Cytotoxicity against African green monkey Vero cells after 24 hrs by alamar blue assay; type: cell-based; details: chlorocebus sabaeus
Pseudomonas aeruginosa = assay: Antibacterial activity against Pseudomonas aeruginosa ATCC 14210 after 22 hrs by CLSI microbroth assay; type: functional, organism-based

| SMILES | Activity (Proteus vulgaris) | MIC90 (BJ) [µg/mL] | MIC (Staphylococcus warneri) [µg/mL] | MIC (Staphylococcus aureus) [µg/mL] | MIC (Enterococcus faecium) [µg/mL] | MIC90 (Vero) [µg/mL] | Activity (Pseudomonas aeruginosa) |
| --- | --- | --- | --- | --- | --- | --- | --- |
| Cc1cc(O)c2c(c1)C1OC(=O)[C@H](CCCCNC(=O)C(F)(F)F)N1C1=C2C(=O)c2cccc(O[C@H]3C[C@@H](O)[C@@H](O)[C@H](C)O3)c2C1=O (some centres undefined) | inactive | > 128 | 3 (≈ 4.54 µM) | 3 (≈ 4.54 µM) | 13 (≈ 19.7 µM) | > 128 | inactive |
| Cc1cc(O)c2c3c(n([C@@H](CCCCNC(=O)C(F)(F)F)C(=O)O)c(=O)c2c1)C(=O)c1c(O[C@H]2C[C@@H](O)[C@@H](O)[C@H](C)O2)cccc1C3=O | inactive | > 128 | ≥ 100 | ≥ 100 | ≥ 100 | > 128 | inactive |
